Assay results: ChEMBL document CHEMBL1147345, “Appenolides A-C: three new antifungal furanones from the coprophilous fungus Podospora appendiculata” (1993)
The source made the active and inactive calls. The rule behind the calls is not given here.

Key:
Format in all cases: functional
[1] = test system: Bacillus subtilis; test: Antibacterial activity against Bacillus subtilis ATCC 6051 at 150 ug/disk by standard disk assay; settings: for zone of inhibition at 150 µg/disc: read-out: IZ
In short: (§1)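 Standard disc assay with 150 µg of compound loaded per disc. Activity is read as the zone of inhibition around the disc, in mm.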

[2] = test system: Candida albicans; test: Antifungal activity against Candida albicans ATCC 14053 at 150 ug/disk by standard disk assay; settings: read-out: IZ; in short: as §1
[3] = test system: Ascobolus stercorarius; test: Antifungal activity against Ascobolus furfuraceus NRRL 6460 assessed as reduction in radial growth rate at 50 ug/disk by centerpoint inoculation disk assay; parameters: scale not given: the % may be the effect or the level left
[4] = test system: Sordaria fimicola; test: Antifungal activity against Sordaria fimicola NRRL 6459 assessed as reduction in radial growth rate at 150 ug/disk by centerpoint inoculation disk assay; parameters: scale not given: the % may be the effect or the level left

SMILES | Activity [1] | zone of inhibition at 150 µg/disc [2] [mm] | Activity [3] | Activity [4] | zone of inhibition at 150 µg/disc [1] [mm]
CC(=O)CCCCC/C=C/C1=C(C)C(=O)OC1 [APPENOLIDE A] | inactive | 12 | 26% | 54% | 
CC1=C(/C=C/CCCCCC(C)O)COC1=O (configuration not stated) [APPENOLIDE B] |  | 12 | Active | Active | 8
CCC(O)CCCC/C=C/C1=C(C)C(=O)OC1 (configuration not stated) [APPENOLIDE C] |  | 12 | Active | Active | 8
